# Only some compounds are listed: those with a hit (about 3.1% of all), similar ones and a draw of the others.
# SIRT5 inh: sirtuin-5 (human) deacylase inhibition; Q9NXA8; Purified SirT5, succinyl-peptide AMC, trypsin-coupled fluorescence; inhibition, % at 15 µM; hit rate 1.1% among 330,000; AID 652115; in the data active = inhibition above about 15%; inconclusive = no clear call, values can overlap the other calls
# Target sequence (Q9NXA8 whole entry, looked up): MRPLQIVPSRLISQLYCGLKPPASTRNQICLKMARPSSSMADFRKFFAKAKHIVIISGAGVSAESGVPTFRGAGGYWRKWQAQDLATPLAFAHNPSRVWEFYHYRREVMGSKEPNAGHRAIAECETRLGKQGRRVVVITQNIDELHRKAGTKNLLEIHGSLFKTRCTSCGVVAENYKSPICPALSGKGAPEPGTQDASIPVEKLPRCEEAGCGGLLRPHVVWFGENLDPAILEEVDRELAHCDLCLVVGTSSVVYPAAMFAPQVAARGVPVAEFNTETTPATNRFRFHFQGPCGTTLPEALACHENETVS
# Ecoli rRNA inh: inhibitors of bacterial rRNA selective over humanized ribosomes; E. coli WT GFP vs humanized-ribosome RFP mutants, fluorescence, 24 h; stronger effect = lower value; DMSO median 0, no signal -100; GFP signal change (wild-type ribosome), % (no concentration beside the values); hit rate 1.6% among 350,000;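 active = significant combined selectivity score with lowered wild-type GFP, culture density cut under 30%, mutant RFP and density less affected; inactive = any of these conditions unmet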
# S100A4 MyoIIA: inhibitors of human S100A4 binding to myosin IIA peptide; P26447; S100A4/TAMRA-MyoIIA peptide fluorescence polarization; inhibition, % at 10.7 µM; hit rate 0.14% among 360,000; AID 652163;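 active = mean inhibition of at least 70% across replicates, with every replicate also reaching that level; inconclusive = mean inhibition reaches 70% but some replicates fall short; inactive = mean inhibition below 70%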
# Target sequence (P26447 whole entry, looked up): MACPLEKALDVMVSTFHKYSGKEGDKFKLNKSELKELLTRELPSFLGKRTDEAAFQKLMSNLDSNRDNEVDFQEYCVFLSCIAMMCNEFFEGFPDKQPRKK
#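 System – human S100A4 monomer protein, biochemical binding assay · Buffer or medium – Calcium-containing HEPES buffer, pH 7.2 · Timing – 5 min between mix addition and reading · Also added – TAMRA-labelled myosin IIA heavy-chain peptide probe, 5 nM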
# ERAP1 inh: inhibitors of human ERAP1 aminopeptidase | hit rate 0.15% among 340,000 | inhibition, % at 10.7 µM | Q9NZ08 | AID 652197 | recombinant ERAP1, Leu-AMC fluorescence, 60 min;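 active = mean replicate inhibition of at least 30%, or all replicates individually reaching that 30% level; inactive = mean below 30% and not every replicate reaching it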;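 note: 0% = neutral control wells and 100% = L-leucinethiol positive control wells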
# CFTR F508del cor: CFTR F508del correction in bronchial cells; hit rate 0.36% among 350,000; activity (quench increase), % at 7.58 µM; AID 720511; CFBE cells, YFP halide quenching; stimulated with forskolin plus potentiator P3; % fluorescence drop versus neutral controls;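 active = mean added fluorescence quench of at least 8% versus neutral control, with both replicates also reaching 8%; inconclusive = only one of the mean or replicate conditions met; inactive = mean below 8% and not both replicates reaching 8%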;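 note: cells transiently co-express mutant CFTR-F508del with the halide-sensitive YFP; corrector assay measuring rescue of mutant channel to the surface after 24 h compound exposure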
# Starred values were filed as active, the others as inactive; ? = inconclusive; / = no result shown.
SMILES,SIRT5 inh,Ecoli rRNA inh,S100A4 MyoIIA,ERAP1 inh,CFTR F508del cor
COc1cccc(-c2ccc3ncnc(NCc4cccs4)c3c2)c1,/,0.1,-2.1,-2.7,-4.0
Cc1onc(-c2ccccc2Cl)c1C(=O)O/N=C(\N)c1ccccc1,-3.3,-4.3,-17.4,-1.1,-0.1
Cc1c(C(=O)c2ccc(F)cc2F)c2ccccn2c1CCC#N,2.3,-4.0,-0.9,-0.7,0.6
COc1ccc(NC(=O)Nc2ccc3c(c2)C(=O)N([C@@H](C)CO)C[C@@H](C)[C@@H](CN(C)C(=O)Nc2ccc(C(F)(F)F)cc2)O3)cc1,16.5*,-4.5,-8.3,-0.8,3.3
N#C[C@H]1[C@H](c2ccccc2C2=CCCCC2)[C@@H](CO)N1S(=O)(=O)c1ccccc1,7.3,-36.0,-2.2,-1.3,0.4
CCCCNc1c(-c2ccc(SC(C)CC)c(OC)c2)nc2ccc(C)cn12 (stereo unspecified),/,-21.8,1.0,/,8.3*
CCCC#Cc1ccc([C@H]2[C@H](CO)N3C(=O)CN(C(=O)Nc4cc(F)ccc4F)C[C@@H]23)cc1,5.1,3.8,4.8,1.1,10.3*
CN(C)Cc1cn(CC[C@H]2CC[C@@H](NC(=O)Nc3ccccc3F)[C@@H](CO)O2)nn1,18.4*,1.1,12.0,2.1,1.2
O=C(NCC[C@@H]1CC[C@H](NS(=O)(=O)Cc2ccccc2)[C@H](CO)O1)C1CC1,-0.6,1.5,4.5,1.3,-1.5
C[C@H]1CN([C@@H](C)CO)S(=O)(=O)c2ccc(-c3cccc(F)c3)cc2O[C@H]1CN(C)C(=O)Nc1cc(F)ccc1F,/,-9.1,-10.7,-0.4,0.5
CC1(C)Cc2c(c(N3CCOCC3)nc3sc(C(=O)N4CCCCC4)c(N)c23)CO1,-2.2,-1.2,-0.1,-1.1,0.1
O=S(=O)(c1ccc2ccccc2c1)N1CCOCC1,99.4*,3.9,2.4,2.4,-0.6
Cc1cc(C)c2nc(N3C(=O)C(O)=C(C(=O)c4ccco4)C3c3cccc(O)c3)sc2c1 (stereo unspecified),16.6*,-21.4,-6.8,-0.4,1.2
CCOC(=O)CSC1=C(C#N)C(c2ccc(C)s2)CC(=O)N1 (stereo unspecified),-3.8,0.5,9.1,-1.1,8.6*
CO[C@H]1CN(C)C(=O)c2ccc(NC(=O)C3CCCCC3)cc2OC[C@@H](C)N(Cc2nccs2)C[C@@H]1C,4.5,-9.3,130.1*,-1.9,0.8
C[C@H](CO)N1C[C@H](C)[C@@H](CN(C)C(=O)C2CCCCC2)OCCCC[C@H](C)Oc2ccc(NC(=O)Nc3cccc4ccccc34)cc2C1=O,5.2,1.2,-9.1,-1.7,1.3
CCn1c(CCCOc2ccc(Cl)cc2Cl)n[nH]c1=S,0.5,-33.7*,4.4,-3.0,-0.6
CCN(CC)c1ccc(/C=C(/C#N)c2nc3ccc(C)cc3[nH]2)c(OC(C)C)c1,-4.8,12.0,-24.1,0.7,17.5*
COc1ccc2c3c([nH]c2c1)[C@@H](CO)N(C(C)=O)CC31CCN(S(=O)(=O)c2cccs2)CC1,/,-3.2,-17.1,1.2,1.3
CC(=O)N(c1ccc2oc(=O)sc2c1)S(=O)(=O)c1cccc2cccnc12,-1.2,6.5,1.0,-0.3,1.9
C[C@H]1CN([C@@H](C)CO)C(=O)c2cc(NC(=O)CCCN(C)C)ccc2O[C@H]1CN(C)S(=O)(=O)c1cn(C)cn1,-0.3,5.7,?,1.5,-1.5
Cc1cccc(N2C(=O)C(O)=C(C(=O)c3cccs3)C2c2ccc(C(C)C)cc2)n1 (stereo unspecified),-4.3,-23.4*,8.4,-1.7,-1.3
C[C@@H]1CN([C@@H](C)CO)C(=O)c2cc(NC(=O)CCCN(C)C)ccc2O[C@@H](C)CCCCO[C@H]1CN(C)Cc1ccncc1,-0.2,3.2,2.6,3.4,-2.4
O=C(/C=C/c1ccc(Cl)cc1)N(Cc1ccccc1)c1ccccn1,1.3,-0.6,-0.2,-2.6,-4.9
COc1ccc(C(=O)Nc2ccc3oc(Cc4ccc(Cl)cc4)nc3c2)cc1OC,-1.7,-14.5*,-1.7,3.0,0.0
SMILES,SIRT5 inh,Ecoli rRNA inh,S100A4 MyoIIA,ERAP1 inh,CFTR F508del cor
O=S(=O)(NCc1c(Cl)cccc1Oc1ccccc1)c1ccc(F)cc1,-2.4,-39.2*,-5.5,-0.9,1.2
Cc1cc(Oc2ccc(Cl)cc2)nc(-c2ccccn2)n1,-1.1,-32.7*,0.8,-0.4,-2.1
CC(=O)Nc1ccc(NC(=O)C2CCN(S(=O)(=O)c3ccc4c(c3)OCCO4)CC2)cc1,-2.8,15.4,-1.8,-0.1,0.0
CCCCCCOc1ccc(N2C(=O)CC(N3CCN(CCN=CC4C(=O)CC(C)(C)CC4=O)CC3)C2=O)cc1 (stereo unspecified),112.2*,9.2,1.2,-0.4,-0.7
C[C@H]1CN([C@@H](C)CO)C(=O)c2cc(NC(=O)C3CC3)ccc2O[C@H]1CN(C)S(=O)(=O)c1cn(C)cn1,29.1*,6.9,-4.8,0.5,3.9
C[C@@H]1CN([C@@H](C)CO)C(=O)c2cccc(NC(=O)c3ccc(-c4nccs4)cc3)c2O[C@@H]1CN(C)Cc1ccccc1,15.4*,-4.9,4.4,-2.4,-0.9
C[C@@H]1CCCCO[C@@H](CN(C)CC2CCCCC2)[C@@H](C)CN([C@@H](C)CO)C(=O)c2cc(NC(=O)c3ccccc3)ccc2O1,0.2,5.2,2.9,1.0,-1.7
COc1ccc(NC(=O)Nc2ccc3c(c2)C(=O)N([C@H](C)CO)C[C@H](C)[C@@H](CN(C)Cc2ccc(C(F)(F)F)cc2)O3)cc1,19.0*,-0.6,-1.5,1.3,2.5
COc1ccc(NC(=O)Nc2cccc3c2O[C@@H](CN(C)S(=O)(=O)c2ccc(Cl)cc2)[C@@H](C)CN([C@@H](C)CO)C3=O)cc1,0.2,-4.4,-2.0,1.2,-4.0
O=C(/C(=C/O)N=Nc1ccccc1)c1ccc(Cl)cc1,-5.1,3.2,0.1,0.8,1.6
CC(C)NC(=O)N(C)C[C@@H]1Oc2ncc(C#CC3CCCC3)cc2C(=O)N([C@H](C)CO)C[C@H]1C,3.4,0.7,15.5,0.3,0.4
CCCC(=O)Nc1ccc2c(c1)C(=O)N(C)C[C@H](OC)[C@@H](C)CN(C(=O)c1ccccc1F)[C@@H](C)CO2,0.1,1.6,6.8,-0.7,0.7
CCOC(=O)/C=C1/N(C)c2ccccc2C1(C)C,0.7,12.1,1.0,/,0.6
Cc1cc(C)cc(C(=O)NCC(=O)OCc2cc([N+](=O)[O-])cc3c2OCOC3)c1,-1.0,-20.0,6.4,-0.9,12.7*
CCCN1CCN(CCCNC(=O)c2cc3c(s2)-c2ccccc2OC3)CC1,-128.1,-7.7,-4.3,18.3,-3.1
COc1ccc(CN2CCNC(=O)C2CC(=O)NCCCC2CCCC2)c(C)c1C (stereo unspecified),-2.2,-25.6*,-5.2,-1.2,2.8
C[C@H]1CN([C@@H](C)CO)C(=O)c2cc(NS(=O)(=O)c3ccccc3)ccc2O[C@@H]1CN(C)S(=O)(=O)c1cn(C)cn1,-3.8,2.7,-3.2,-1.0,-4.5
Cc1ccc(N=N/C(=C\O)C(=O)c2ccc(Cl)cc2)cc1,21.7*,10.0,4.3,-0.1,3.3
CO[C@H](CN(C)C(=O)C1CC1)[C@H](C)CN(C(=O)Nc1ccc(C(F)(F)F)cc1)[C@@H](C)CO,/,-63.3,0.1,-6.2,-0.3

# Assay outcomes from PubChem.
